ChEMBL document CHEMBL4732237, “Discovery of 4-alkoxy-2-aryl-6,7-dimethoxyquinolines as a new class of topoisomerase I inhibitors endowed with potent in vitro anticancer activity” (2021)

How the values were obtained:
Assay type in all cases: functional
Details in all cases: read-out: GI
HL-60(TB) = assay: Growth inhibition of human HL-60(TB) cells at 10 uM incubated for 48 hrs by sulforhodamine B assay relative to control
In short: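 NCI-60 one-dose screen: same culture, 48 h drug exposure and SRB read-out. Reported as percent growth relative to no-drug control and to time-zero cell number; 0–100 means growth inhibition, below 0 means lethality.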

K562 = assay: Growth inhibition of human K562 cells at 10 uM incubated for 48 hrs by sulforhodamine B assay relative to control
In short: (§1)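 NCI-60 single-dose screen. Cells were grown in RPMI 1640 with 5% FBS and 2 mM L-glutamine and plated 24 h before drug addition. Compound was added at one concentration in DMSO-derived medium and incubated for 48 h at 37 °C in 5% CO2. Read-out was SRB protein stain at 515 nm. Result is percent growth versus the no-drug control and the time-zero cell count; values below 0 indicate lethality.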

MOLT-4 = assay: Growth inhibition of human MOLT-4 cells at 10 uM incubated for 48 hrs by sulforhodamine B assay relative to control
In short: (§2)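 NCI one-dose screen. Cells grown in RPMI 1640 with 5% FBS and 2 mM L-glutamine, plated and incubated 24 h at 37 °C, 5% CO2. DMSO-dissolved drug added, then 48 h further incubation. Adherent cells fixed with cold TCA, suspension cells fixed after settling. Stained with 0.4% SRB, absorbance read at 515 nm. Reported as percent growth relative to no-drug control and time-zero cell number.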

SR = assay: Growth inhibition of human SR cells at 10 uM incubated for 48 hrs by sulforhodamine B assay relative to control; in short: as §2
EKVX = assay: Growth inhibition of human EKVX cells at 10 uM incubated for 48 hrs by sulforhodamine B assay relative to control; in short: as §1
HOP-62 = assay: Growth inhibition of human HOP-62 cells at 10 uM incubated for 48 hrs by sulforhodamine B assay relative to control; in short: as §1
NCI-H23 = assay: Growth inhibition of human NCI-H23 cells at 10 uM incubated for 48 hrs by sulforhodamine B assay relative to control; in short: as §2
NCI-H322M = assay: Growth inhibition of human NCI-H322M cells at 10 uM incubated for 48 hrs by sulforhodamine B assay relative to control; in short: as §2
NCI-H460 = assay: Growth inhibition of human NCI-H460 cells at 10 uM incubated for 48 hrs by sulforhodamine B assay relative to control; in short: as §2
NCI-H522 = assay: Growth inhibition of human NCI-H522 cells at 10 uM incubated for 48 hrs by sulforhodamine B assay relative to control; in short: as §2
COLO 205 = assay: Growth inhibition of human COLO 205 cells at 10 uM incubated for 48 hrs by sulforhodamine B assay relative to control; in short: as §1
KM12 = assay: Growth inhibition of human KM12 cells at 10 uM incubated for 48 hrs by sulforhodamine B assay relative to control; in short: as §1
SW-620 = assay: Growth inhibition of human SW-620 cells at 10 uM incubated for 48 hrs by sulforhodamine B assay relative to control
In short: (§3)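 NCI one-dose screen across a 59-line panel. Cells were grown in RPMI 1640 with 5% FBS and 2 mM L-glutamine, plated and pre-incubated 24 h, then exposed to drug for 48 h at 37 °C, 5% CO2. Adherent cells were fixed with cold TCA (10% final), stained with 0.4% SRB in 1% acetic acid and read at 515 nm. Result is percent growth relative to no-drug control and time-zero cell count.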

SF-268 = assay: Growth inhibition of human SF-268 cells at 10 uM incubated for 48 hrs by sulforhodamine B assay relative to control; in short: as §2
SF-539 = assay: Growth inhibition of human SF-539 cells at 10 uM incubated for 48 hrs by sulforhodamine B assay relative to control; in short: as §2
SNB-19 = assay: Growth inhibition of human SNB-19 cells at 10 uM incubated for 48 hrs by sulforhodamine B assay relative to control; in short: as §2
SNB-75 = assay: Growth inhibition of human SNB-75 cells at 10 uM incubated for 48 hrs by sulforhodamine B assay relative to control; in short: as §2
U-251 = assay: Growth inhibition of human U-251 cells at 10 uM incubated for 48 hrs by sulforhodamine B assay relative to control; in short: as §3
M14 = assay: Growth inhibition of human M14 cells at 10 uM incubated for 48 hrs by sulforhodamine B assay relative to control; in short: as §1
MDA-MB-435 = assay: Growth inhibition of human MDA-MB-435 cells at 10 uM incubated for 48 hrs by sulforhodamine B assay relative to control; in short: as §1
SK-MEL-2 = assay: Growth inhibition of human SK-MEL-2 cells at 10 uM incubated for 48 hrs by sulforhodamine B assay relative to control; in short: as §2
UACC-257 = assay: Growth inhibition of human UACC-257 cells at 10 uM incubated for 48 hrs by sulforhodamine B assay relative to control; in short: as §3
UACC-62 = assay: Growth inhibition of human UACC-62 cells at 10 uM incubated for 48 hrs by sulforhodamine B assay relative to control; in short: as §3
IGROV-1 = assay: Growth inhibition of human IGROV-1 cells at 10 uM incubated for 48 hrs by sulforhodamine B assay relative to control; in short: as §1
OVCAR-3 = assay: Growth inhibition of human OVCAR-3 cells at 10 uM incubated for 48 hrs by sulforhodamine B assay relative to control; in short: as §2
OVCAR-4 = assay: Growth inhibition of human OVCAR-4 cells at 10 uM incubated for 48 hrs by sulforhodamine B assay relative to control; in short: as §2
OVCAR-5 = assay: Growth inhibition of human OVCAR-5 cells at 10 uM incubated for 48 hrs by sulforhodamine B assay relative to control; in short: as §2
OVCAR-8 = assay: Growth inhibition of human OVCAR-8 cells at 10 uM incubated for 48 hrs by sulforhodamine B assay relative to control; in short: as §2
NCI/ADR-RES = assay: Growth inhibition of human NCI/ADR-RES cells at 10 uM incubated for 48 hrs by sulforhodamine B assay relative to control; in short: as §2
SK-OV-3 = assay: Growth inhibition of human SK-OV-3 cells at 10 uM incubated for 48 hrs by sulforhodamine B assay relative to control; in short: as §2
RXF 393 = assay: Growth inhibition of human RXF 393 cells at 10 uM incubated for 48 hrs by sulforhodamine B assay relative to control; in short: as §2
TK-10 = assay: Growth inhibition of human TK-10 cells at 10 uM incubated for 48 hrs by sulforhodamine B assay relative to control; in short: as §3
UO-31 = assay: Growth inhibition of human UO-31 cells at 10 uM incubated for 48 hrs by sulforhodamine B assay relative to control; in short: as §3
PC-3 = assay: Growth inhibition of human PC-3 cells at 10 uM incubated for 48 hrs by sulforhodamine B assay relative to control; in short: as §2
MCF7 = assay: Growth inhibition of human MCF7 cells at 10 uM incubated for 48 hrs by sulforhodamine B assay relative to control; in short: as §1
MDA-MB-468 = assay: Growth inhibition of human MDA-MB-468 cells at 10 uM incubated for 48 hrs by sulforhodamine B assay relative to control; in short: as §1

Measured: inhibition of growth at 10 µM

COc1cc2nc(-c3ccc(Cl)cc3)cc(OCCN3CCCCC3)c2cc1OC
3%: all assays above

COc1cc2nc(-c3ccc(Cl)cc3)cc(OCCN3CCOCC3)c2cc1OC
3%: all assays above
